Experimental findings from ChEMBL document CHEMBL2146423, “Photoresponsive 5'-cap for the reversible photoregulation of gene expression” (Bioorg Med Chem Lett, 2011) are described below.

Active and inactive are the calls of the source. The rule behind the calls is not given here.

In data set [1] the test system is Nucleic Acid. Put plainly: Binding affinity to Aequorea victoria GFP mRNA in insect cell extract assessed as increase in mRNA translation at 4.8 mM irradiated with 310 nm monochromatic light for 2 mins measured up to 60 mins by time course fluorescence assay. The class given is nucleic-acid assay. Put shortly:
(§1)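 GFP mRNA capped at the 5' end during in vitro T7 transcription (37 °C, 4 h; PCR template carrying a 30-base poly(A) tail), then DNase-treated and purified. Translated in insect cell extract. Sample irradiated 2 min at 310 nm at 0 and 130 min and 2 min at 410 nm at 60 min. GFP fluorescence (ex 480 nm, em 509 nm) recorded over time, with normal-capped mRNA run alongside.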

A short description of data set [2]: Thermal stability of the compound assessed as compound isomerization at 80 degC after 20 hrs. Type of data set: physicochemical. Put shortly: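 Cis and trans isomers held at 80 °C for 20 h and checked for thermal isomerization. Isomers were generated with a 300 W xenon lamp at 25 °C, 2 cm from the source: 410 nm (103 mW/cm2) or 310 nm (81 mW/cm2), 2 min each. Isomer content measured by HPLC peak area.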

The subject of data set [3] is Nucleic Acid. Put plainly: Binding affinity to Aequorea victoria GFP mRNA in insect cell extract assessed as inhibition of mRNA translation at 4.8 mM irradiated with 310 nm monochromatic light for 2 mins measured after 10 hrs by fluorescence assay. The class given is nucleic-acid assay. The method in brief:
(§2)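 Capped GFP mRNA made by in vitro T7 transcription (37 °C, 4 h; poly(A)30 template), DNase-digested and purified, then translated in insect cell extract. Before translation the mixture was irradiated at room temperature for 2 min at 410 nm (cis to trans) or 310 nm (trans to cis). GFP read by fluorescence.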

The test system of data set [4] is Nucleic Acid. Put plainly: Binding affinity to Aequorea victoria GFP mRNA in insect cell extract assessed as increase in mRNA translation at 4.8 mM irradiated with 310 nm monochromatic light for 2 mins measured after 130 mins by time course fluorescence assay. The class given is nucleic-acid assay. The method in brief:
as §1

Data set [5] deals with Nucleic Acid. Put plainly: Binding affinity to Aequorea victoria GFP mRNA in insect cell extract assessed as mRNA translational efficiency at 4.8 mM irradiated with 410 nm monochromatic light for 2 mins measured after 10 hrs by fluorescence assay. The class given is nucleic-acid assay. The method in brief:
as §2

In data set [6] the test system is Nucleic Acid. Put plainly: Binding affinity to Aequorea victoria GFP mRNA in insect cell extract assessed as inhibition of mRNA translation at 4.8 mM irradiated with 410 nm monochromatic light for 2 mins measured after 10 hrs by fluorescence assay. Type of data set: nucleic-acid assay. The method in brief:
as §2

Data set [7] has as its system Nucleic Acid. Put plainly: Binding affinity to Aequorea victoria GFP mRNA in insect cell extract assessed as mRNA translational efficiency at 4.8 mM irradiated with 410 nm monochromatic light for 2 mins measured after 10 hrs by fluorescence assay relative to normal-capped mRNA. Type of data set: nucleic-acid assay. Put shortly: as §2

Regarding `CCN(CC)CC.CCN(CC)CC.C[n+]1c(/C=C/c2ccc3ccccc3c2)n([C@@H]2O[C@H](COP(=O)([O-])OP(=O)(O)OP(=O)(O)OC[C@H]3O[C@@H](n4cnc5c(=O)[nH]c(N)nc54)[C@H](O)[C@@H]3O)[C@@H](O)[C@H]2O)c2nc(N)[nH]c(=O)c21`, the result in the data set with Nucleic Acid [1] and in the data set with Nucleic Acid [4] was inactive. In data set [2], the Stability result is recorded as “Stable”. The inhibition result in the data set with Nucleic Acid [3] is “Active”.

`CCN(CC)CC.CCN(CC)CC.C[n+]1c(/C=C/c2ccccc2)n([C@@H]2O[C@H](COP(=O)([O-])OP(=O)(O)OP(=O)(O)OC[C@H]3O[C@@H](n4cnc5c(=O)[nH]c(N)nc54)[C@H](O)[C@@H]3O)[C@@H](O)[C@H]2O)c2nc(N)[nH]c(=O)c21`: in data set [2], the Stability result is given as “Stable”.

`CCN(CC)CC.CCN(CC)CC.C[n+]1c(/C=C\c2ccc3ccccc3c2)n([C@@H]2O[C@H](COP(=O)(O)OP(=O)(O)OP(=O)([O-])OC[C@H]3O[C@@H](n4cnc5c(=O)[nH]c(N)nc54)[C@H](O)[C@@H]3O)[C@@H](O)[C@H]2O)c2nc(N)[nH]c(=O)c21`: the outcome with Nucleic Acid [5] was Active. Further, the Stability result in data set [2] is “Stable”.

Regarding `CCN(CC)CC.CCN(CC)CC.C[n+]1c(/C=C\c2ccc3c(c2)Cc2ccccc2-3)n([C@@H]2O[C@H](COP(=O)(O)OP(=O)(O)OP(=O)([O-])OC[C@H]3O[C@@H](n4cnc5c(=O)[nH]c(N)nc54)[C@H](O)[C@@H]3O)[C@@H](O)[C@H]2O)c2nc(N)[nH]c(=O)c21`, the inhibition result in the data set with Nucleic Acid [6] was “Active”. In addition, the Stability entry in data set [2] is “Stable”.

With `CCN(CC)CC.CCN(CC)CC.C[n+]1c(/C=C\c2ccccc2)n([C@@H]2O[C@H](COP(=O)([O-])OP(=O)(O)OP(=O)(O)OC[C@H]3O[C@@H](n4cnc5c(=O)[nH]c(N)nc54)[C@H](O)[C@@H]3O)[C@@H](O)[C@H]2O)c2nc(N)[nH]c(=O)c21`, the fold change (FC) with Nucleic Acid [7] was found to be 2.2. The Stability result in data set [2] is “Stable”.

With `CCN(CC)CC.CCN(CC)CC.C[n+]1c(/C=C/c2ccc3c(c2)Cc2ccccc2-3)n([C@@H]2O[C@H](COP(=O)([O-])OP(=O)(O)OP(=O)(O)OC[C@H]3O[C@@H](n4cnc5c(=O)[nH]c(N)nc54)[C@H](O)[C@@H]3O)[C@@H](O)[C@H]2O)c2nc(N)[nH]c(=O)c21`, the Stability entry in data set [2] was “Stable”. In addition, the inhibition entry with Nucleic Acid [3] is “Active”.
